Drawing on ChEMBL document CHEMBL4304789, “Design, Synthesis, and Biological Evaluation of 2,4-Imidazolinedione Derivatives as HDAC6 Isoform-Selective Inhibitors” (ACS Med Chem Lett, 2019), this text covers IC50 and Activity for three compounds.

In assay [1] the target is T1, Polyamine deacetylase HDAC10 (Homo sapiens, UniProt Q969S8).
T1 sequence (Q969S8 whole entry): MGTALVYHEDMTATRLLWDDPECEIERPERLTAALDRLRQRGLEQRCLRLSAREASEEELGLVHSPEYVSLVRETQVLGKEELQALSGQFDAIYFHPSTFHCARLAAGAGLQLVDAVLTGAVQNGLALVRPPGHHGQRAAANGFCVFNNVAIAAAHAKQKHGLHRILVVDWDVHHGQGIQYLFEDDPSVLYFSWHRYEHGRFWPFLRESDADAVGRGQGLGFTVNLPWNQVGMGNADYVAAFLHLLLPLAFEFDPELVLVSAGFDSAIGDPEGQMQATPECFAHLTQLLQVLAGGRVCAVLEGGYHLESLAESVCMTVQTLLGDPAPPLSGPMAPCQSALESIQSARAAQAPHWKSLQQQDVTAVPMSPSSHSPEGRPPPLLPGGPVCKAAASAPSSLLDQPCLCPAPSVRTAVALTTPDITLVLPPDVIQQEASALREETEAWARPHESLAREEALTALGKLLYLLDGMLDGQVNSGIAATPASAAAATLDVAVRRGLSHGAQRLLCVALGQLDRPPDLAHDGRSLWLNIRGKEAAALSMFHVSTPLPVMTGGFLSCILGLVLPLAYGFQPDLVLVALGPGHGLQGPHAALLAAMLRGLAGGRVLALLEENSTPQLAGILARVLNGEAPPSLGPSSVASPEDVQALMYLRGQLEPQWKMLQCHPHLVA
Briefly: Inhibition of HDAC10 (unknown origin) using Ac-ArgThr- Lys(Ac)Lys(Ac)-AMC as substrate preincubated for 5 mins followed by substrate addition and measured after 60 mins by fluorescence based assay.

In assay [2] the target is Histone deacetylase 2 (Homo sapiens, UniProt Q92769). Briefly: Inhibition of HDAC2 (unknown origin) using Ac-LeuGlyLys(Ac)-AMC as substrate preincubated for 5 mins followed by substrate addition and measured after 60 mins by fluorescence based assay.
Assay [3] has as its system HL-60. Briefly: Antiproliferative activity against human HL60 cells incubated for 48 hrs by MTT assay. In kind it is functional, cell-based. The following applies: HL-60, 48 h. For orientation: Tetrazolium dyes change colour on reduction, which living cells bring about.
The target in assay [4] is Histone deacetylase 9 (Homo sapiens, UniProt Q9UKV0). Briefly: Inhibition of HDAC9 (unknown origin) using Ac-LeuGlyLys(tfa)-AMC as substrate preincubated for 5 mins followed by substrate addition and measured after 60 mins by fluorescence based assay.
Assay [5] addresses Histone deacetylase 5 (Homo sapiens, UniProt Q9UQL6). Briefly: Inhibition of HDAC5 (unknown origin) using Ac-LeuGlyLys(tfa)-AMC as substrate preincubated for 5 mins followed by substrate addition and measured after 60 mins by fluorescence based assay.
Assay [6] concerns the target T2, Protein deacetylase HDAC6 (Homo sapiens, UniProt Q9UBN7).
T2 sequence (Q9UBN7 whole entry): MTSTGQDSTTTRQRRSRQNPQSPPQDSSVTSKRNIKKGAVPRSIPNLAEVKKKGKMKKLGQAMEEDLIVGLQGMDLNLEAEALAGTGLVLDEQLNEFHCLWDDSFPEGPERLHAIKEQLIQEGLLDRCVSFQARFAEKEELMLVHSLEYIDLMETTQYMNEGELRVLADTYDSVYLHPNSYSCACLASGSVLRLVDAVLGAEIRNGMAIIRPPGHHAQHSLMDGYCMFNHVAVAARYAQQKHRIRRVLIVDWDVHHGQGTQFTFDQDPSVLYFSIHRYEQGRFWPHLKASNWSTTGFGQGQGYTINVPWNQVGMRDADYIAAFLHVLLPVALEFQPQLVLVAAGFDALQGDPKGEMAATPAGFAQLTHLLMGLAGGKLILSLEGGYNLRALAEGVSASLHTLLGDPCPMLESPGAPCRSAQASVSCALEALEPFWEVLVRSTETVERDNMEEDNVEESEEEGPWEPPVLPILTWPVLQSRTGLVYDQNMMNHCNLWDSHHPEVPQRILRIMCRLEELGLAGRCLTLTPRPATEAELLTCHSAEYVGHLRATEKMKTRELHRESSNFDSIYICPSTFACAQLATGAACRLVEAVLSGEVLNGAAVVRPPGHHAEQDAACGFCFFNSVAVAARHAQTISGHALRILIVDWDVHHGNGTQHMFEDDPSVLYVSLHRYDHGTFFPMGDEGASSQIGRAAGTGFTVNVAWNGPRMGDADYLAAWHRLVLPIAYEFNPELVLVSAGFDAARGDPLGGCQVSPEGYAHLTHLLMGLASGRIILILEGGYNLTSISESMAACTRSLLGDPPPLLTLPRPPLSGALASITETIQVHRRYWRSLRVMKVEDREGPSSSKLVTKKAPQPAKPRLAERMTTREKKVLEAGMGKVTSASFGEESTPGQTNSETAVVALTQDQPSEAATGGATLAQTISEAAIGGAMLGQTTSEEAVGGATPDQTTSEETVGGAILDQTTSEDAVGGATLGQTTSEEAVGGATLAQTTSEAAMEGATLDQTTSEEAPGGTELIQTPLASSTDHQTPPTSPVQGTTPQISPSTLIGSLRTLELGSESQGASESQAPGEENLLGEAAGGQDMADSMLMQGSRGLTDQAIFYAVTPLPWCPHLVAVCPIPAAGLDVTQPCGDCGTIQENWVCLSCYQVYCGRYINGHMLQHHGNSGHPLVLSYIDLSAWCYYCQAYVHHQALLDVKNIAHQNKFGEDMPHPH
Briefly: Inhibition of HDAC6 (unknown origin) using Ac-LeuGlyLys(Ac)-AMC as substrate preincubated for 5 mins followed by substrate addition and measured after 60 mins by fluorescence based assay.

Assay [7] concerns HL-60. Briefly: Induction of cell cycle arrest in human HL60 cells assessed as accumulation of cells at G1 phase at 0.25 to 0.45 uM incubated for 48 hrs by PI staining based flow cytometric analysis. In kind it is functional. Summed up:
(§1)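 PI staining of HL-60 cells, with DMSO-treated cells as control, used to read cell-cycle phase distribution including G1 and subG1 fractions. Mean ± SD of at least three independent experiments.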

Assay [8] concerns HL-60. Briefly: Induction of cell cycle arrest in human HL60 cells assessed as accumulation of cells at subG1 phase at 0.25 to 0.45 uM incubated for 48 hrs by PI staining based flow cytometric analysis. The assay is classed as functional. In outline: as §1
Background: In flow cytometry, cells or beads pass a laser one at a time.

Assay [9] addresses T3, Histone deacetylase 11 (Homo sapiens, UniProt Q96DB2).
T3 sequence (Q96DB2 whole entry): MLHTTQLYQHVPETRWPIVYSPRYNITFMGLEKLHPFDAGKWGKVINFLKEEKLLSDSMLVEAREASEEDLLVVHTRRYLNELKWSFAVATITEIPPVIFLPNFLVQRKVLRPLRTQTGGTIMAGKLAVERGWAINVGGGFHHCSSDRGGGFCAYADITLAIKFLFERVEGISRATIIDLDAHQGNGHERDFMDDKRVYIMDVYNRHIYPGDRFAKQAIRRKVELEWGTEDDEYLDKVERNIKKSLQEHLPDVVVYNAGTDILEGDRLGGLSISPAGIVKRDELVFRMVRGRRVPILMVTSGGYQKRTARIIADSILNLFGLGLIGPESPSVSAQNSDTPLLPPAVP
Briefly: Inhibition of HDAC11 (unknown origin) using Ac-LeuGlyLys(Ac)-AMC as substrate preincubated for 5 mins followed by substrate addition and measured after 60 mins by fluorescence based assay.

The source made the active and inactive calls. No cut-off for these calls is given here.

Chain of Histone deacetylase 9 (Q9UKV0 whole entry): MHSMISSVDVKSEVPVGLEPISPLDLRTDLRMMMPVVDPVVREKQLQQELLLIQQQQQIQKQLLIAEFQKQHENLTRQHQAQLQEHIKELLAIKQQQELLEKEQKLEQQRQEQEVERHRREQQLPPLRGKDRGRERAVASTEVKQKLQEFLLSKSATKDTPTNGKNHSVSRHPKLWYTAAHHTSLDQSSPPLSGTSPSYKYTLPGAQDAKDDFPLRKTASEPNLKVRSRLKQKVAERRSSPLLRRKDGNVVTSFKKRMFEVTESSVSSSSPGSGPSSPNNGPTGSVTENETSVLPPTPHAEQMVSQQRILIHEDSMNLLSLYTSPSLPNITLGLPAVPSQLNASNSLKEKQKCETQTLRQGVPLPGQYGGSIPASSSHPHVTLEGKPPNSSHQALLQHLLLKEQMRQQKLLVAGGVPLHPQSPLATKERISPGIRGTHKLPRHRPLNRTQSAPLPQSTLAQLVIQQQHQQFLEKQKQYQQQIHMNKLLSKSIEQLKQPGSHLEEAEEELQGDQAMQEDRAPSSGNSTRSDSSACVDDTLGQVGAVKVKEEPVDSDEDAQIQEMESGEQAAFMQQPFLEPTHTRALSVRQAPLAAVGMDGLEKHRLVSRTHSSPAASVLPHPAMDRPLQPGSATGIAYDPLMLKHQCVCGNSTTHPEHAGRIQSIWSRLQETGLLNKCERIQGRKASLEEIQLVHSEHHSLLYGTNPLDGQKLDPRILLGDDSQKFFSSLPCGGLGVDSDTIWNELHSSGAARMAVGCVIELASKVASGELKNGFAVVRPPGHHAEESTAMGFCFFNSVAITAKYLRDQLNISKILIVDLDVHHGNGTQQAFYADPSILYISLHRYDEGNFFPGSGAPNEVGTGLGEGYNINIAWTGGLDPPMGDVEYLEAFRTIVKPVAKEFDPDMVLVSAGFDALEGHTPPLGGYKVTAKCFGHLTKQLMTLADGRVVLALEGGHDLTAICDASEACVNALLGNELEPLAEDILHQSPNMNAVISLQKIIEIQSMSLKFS
Chain of Histone deacetylase 5 (Q9UQL6 whole entry): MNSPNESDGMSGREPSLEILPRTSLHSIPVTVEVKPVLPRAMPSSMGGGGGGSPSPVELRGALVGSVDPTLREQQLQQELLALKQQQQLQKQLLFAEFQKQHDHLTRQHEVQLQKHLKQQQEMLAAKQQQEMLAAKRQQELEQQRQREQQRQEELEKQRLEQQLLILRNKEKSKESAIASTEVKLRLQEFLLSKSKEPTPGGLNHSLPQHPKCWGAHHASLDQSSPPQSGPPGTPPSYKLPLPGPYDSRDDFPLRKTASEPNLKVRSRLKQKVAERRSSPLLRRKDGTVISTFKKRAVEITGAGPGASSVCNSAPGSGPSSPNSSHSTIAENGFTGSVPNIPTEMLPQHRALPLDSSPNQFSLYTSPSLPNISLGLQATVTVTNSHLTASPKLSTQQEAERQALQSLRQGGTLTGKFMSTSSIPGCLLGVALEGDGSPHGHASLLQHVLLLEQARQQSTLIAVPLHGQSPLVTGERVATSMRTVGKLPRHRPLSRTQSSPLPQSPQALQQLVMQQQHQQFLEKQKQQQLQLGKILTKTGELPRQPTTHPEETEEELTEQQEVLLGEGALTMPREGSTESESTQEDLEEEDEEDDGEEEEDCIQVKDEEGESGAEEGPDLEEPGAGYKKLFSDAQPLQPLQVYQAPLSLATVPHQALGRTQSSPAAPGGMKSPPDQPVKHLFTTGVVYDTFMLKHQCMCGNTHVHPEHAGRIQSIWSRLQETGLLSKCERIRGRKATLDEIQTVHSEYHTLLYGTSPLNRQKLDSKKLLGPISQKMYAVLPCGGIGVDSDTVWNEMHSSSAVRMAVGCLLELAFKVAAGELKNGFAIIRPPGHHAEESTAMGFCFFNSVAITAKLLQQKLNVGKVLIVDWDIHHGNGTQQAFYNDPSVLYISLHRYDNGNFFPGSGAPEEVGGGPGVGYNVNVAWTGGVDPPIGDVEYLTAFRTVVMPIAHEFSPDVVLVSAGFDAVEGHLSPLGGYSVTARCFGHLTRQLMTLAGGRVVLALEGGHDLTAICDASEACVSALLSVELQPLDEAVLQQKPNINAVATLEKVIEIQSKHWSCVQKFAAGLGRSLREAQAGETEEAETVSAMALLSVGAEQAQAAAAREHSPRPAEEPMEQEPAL
Chain of Histone deacetylase 2 (Q92769 whole entry): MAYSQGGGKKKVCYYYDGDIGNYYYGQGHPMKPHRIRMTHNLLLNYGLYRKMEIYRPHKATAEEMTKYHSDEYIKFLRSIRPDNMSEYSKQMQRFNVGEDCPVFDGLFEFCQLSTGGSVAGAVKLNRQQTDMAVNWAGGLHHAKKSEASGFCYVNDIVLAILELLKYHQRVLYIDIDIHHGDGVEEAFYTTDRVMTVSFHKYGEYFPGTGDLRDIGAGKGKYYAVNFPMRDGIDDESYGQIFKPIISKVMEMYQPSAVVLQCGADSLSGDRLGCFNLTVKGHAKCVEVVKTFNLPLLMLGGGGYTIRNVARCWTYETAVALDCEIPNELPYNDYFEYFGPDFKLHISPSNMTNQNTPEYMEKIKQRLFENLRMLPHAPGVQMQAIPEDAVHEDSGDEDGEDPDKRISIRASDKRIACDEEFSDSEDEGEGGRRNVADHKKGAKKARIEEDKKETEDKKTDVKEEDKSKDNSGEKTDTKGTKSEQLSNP

Turning to `O=C(CCC1C(=O)N(c2ccc(Cl)cc2)C(=O)N1Cc1ccc(Br)cc1)Nc1ccc(C(=O)NO)cc1` (stereo not given), the IC50 came to 268 nM in [1]; 249 nM in assay [2]; 340 nM in assay [3]; 9100 nM in assay [4]; 4600 nM in [5]; 9.7 nM in [6]. In assay [9], this compound came in with an IC50 above 100000 nM. Besides, the result in assay [7] and in assay [8] was Active.
In the case of `O=C(CCC1C(=O)N(c2ccc(Cl)cc2)C(=O)N1Cc1ccccc1)Nc1ccc(C(=O)NO)cc1` (stereo not given), the IC50 in assay [1] is 114 nM; in assay [2], 203 nM; in assay [3], 610 nM; in assay [4] it was 15200 nM; in [5], 4600 nM; in assay [6], 7.6 nM. In assay [9], this compound registered an IC50 above 100000 nM.
In the case of `Cc1ccc(CN2C(=O)N(c3ccc(Cl)cc3)C(=O)C2CCC(=O)Nc2ccc(C(=O)NO)cc2)cc1` (stereo not given), the IC50 was 164 nM in assay [1]; 277 nM in assay [2]; 250 nM in [3]; above 100000 nM in assay [4]; 14900 nM in assay [5]; 4.4 nM in assay [6]. In [9], this compound gave an IC50 above 100000 nM. The outcome in [7] and in assay [8] was Active.

Broadly, the IC50 is the concentration needed to halve the response being measured. Read a low IC50 as higher potency.
